Screening data (PubChem BioAssay)
In the library only some 4.7% were active in any assay of this set; here they are far more common.
Cl transport mod: KCC2 (human) Cl- transport modulation | 190,000 compounds, 2.2% hits | B-score of Tl+ flux slope (higher = more flux/activation; lower = inhibition) at 10 µM | KCC2 cells, thallium flux FluoZin-2 fluorescence | AID 1456;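 active means thallium flux slope and its plate-corrected score both differing from the plate sample mean at a set confidence after two filtering rounds, in either direction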;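 further: slope of fluorescence scaled to starting intensity during 10 to 20 s after thallium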
RGS4 block: inhibitors of human RGS4. HEK293 M3R/RGS4 inducible, Fluo-4 calcium flux; active compounds read high; triggered by carbachol at its EC20. B-score at 10 µM. 310,000 compounds, 0.45% hits. AID 463165;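 active means B-score, a plate-corrected calcium signal, over three deviations above library mean, with baseline fluorescence within five deviations of library mean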;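 further: RGS4 expression induced by doxycycline in cells with stable M3 receptor; B-score is computed from the integrated fluorescence ratio over baseline after carbachol; higher B-score means a larger calcium signal and so more RGS4 inhibition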
Target sequence (P49798 whole entry, looked up): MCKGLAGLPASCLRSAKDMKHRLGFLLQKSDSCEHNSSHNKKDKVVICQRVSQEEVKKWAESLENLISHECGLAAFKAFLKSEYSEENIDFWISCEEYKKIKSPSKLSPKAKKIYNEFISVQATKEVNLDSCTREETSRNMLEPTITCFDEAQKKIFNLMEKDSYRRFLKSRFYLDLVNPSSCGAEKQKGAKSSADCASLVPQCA
MrgX1 allo act: human MrgX1 positive allosteric modulation, primary screen. 310,000 compounds, 0.63% hits. Q96LB2. B-score at 10 µM. MrgX1-HEK293, Fluo-4 calcium flux, FDSS; active compounds read high;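 active means plate-corrected calcium response at least 3 library SD above typical, normal starting fluorescence, not activating the receptor alone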;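 further: compound read alongside a low EC10 to EC30 dose of BAM8-22 agonist; peak minus trough fluorescence over baseline measured at the second addition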
Target sequence (Q96LB2 whole entry, looked up): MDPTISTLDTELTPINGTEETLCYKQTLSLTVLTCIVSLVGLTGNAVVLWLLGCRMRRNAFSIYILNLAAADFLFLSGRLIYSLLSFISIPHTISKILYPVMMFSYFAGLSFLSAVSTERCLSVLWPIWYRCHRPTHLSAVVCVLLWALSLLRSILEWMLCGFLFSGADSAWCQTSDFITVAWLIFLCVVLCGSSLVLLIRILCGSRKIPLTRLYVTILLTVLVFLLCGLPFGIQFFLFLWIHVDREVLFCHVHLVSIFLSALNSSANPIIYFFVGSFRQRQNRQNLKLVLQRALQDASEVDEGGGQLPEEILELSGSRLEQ
RGS4 pot: RGS4 potentiation or activation. HEK293 M3R/inducible RGS4, carbachol calcium flux Fluo4; active compounds read low. B-score at 10 µM. 310,000 compounds, 0.92% hits. AID 463111;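 active means B-score of the integrated calcium signal more than 4 SD below the library mean, with starting fluorescence not abnormally high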;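 further: negative B-score means reduced calcium response which marks RGS4 activation or potentiation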
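Reagent: ECmax carbachol challenge; Test system: M3R-expressing HEK293 line, RGS4 induced by doxycycline; Schedule: overnight RGS4 induction, 30 min dye load 37 °C, 20 min compound RT; Detection: calcium dye Fluo4 fluorescence; Read-out: Agonist-evoked peak-minus-minimum fluorescence over baseline, integrated ratio, B score.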
MrgX1 agonist: agonists of human MrgX1 receptor. Q96LB2. MrgX1-HEK293 cells, Fluo-4 calcium fluorescence, agonist mode; active compounds read high. B-score at 10 µM. 310,000 compounds, 0.44% hits;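 active means calcium response B-score plate-corrected fluorescence ratio at least 3 library SD, with starting fluorescence B-score inside 5 SD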
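Material – MrgX1-expressing HEK293 cells · Input – 15,000 cells seeded per well · Dosing – compound as first of three additions · Times – overnight seeding, then 1 h dark dye loading · Measured by – kinetic Fluo-4 NW fluorescence of intracellular calcium · Read-out – B-scored fluorescence response ratio · Benchmarks – positive and negative control wells on each plate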
MrgX1 antag: human MrgX1 receptor antagonism, primary screen. Q96LB2. MRGX1-HEK293 calcium flux, Fluo-4, BAM8-22 antagonism; active compounds read low. B-score at 10 µM. 310,000 compounds, 1.3% hits. AID 588676;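 active means calcium-response B-score plate-corrected more than 3 library SD below zero, starting fluorescence within 5 deviations, no agonist response on first addition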;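 further: peak minus trough fluorescence over baseline after final BAM8-22 challenge near maximal dose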
MrgX1 antag conf: human MrgX1 receptor antagonism, re-confirmation screen. shares compounds with MrgX1 antag. MrgX1-HEK293, BAM8-22 calcium flux, Fluo-4; active compounds read low. remaining BAM8-22 calcium response % of control (active compounds read low), % at 10 µM. 2,300 compounds, 19% hits. AID 602420;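 active means remaining agonist calcium response no higher than 100% minus 3 SD of agonist-only control wells, with starting fluorescence near control levels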;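 further: agonist BAM8-22 given at a near maximal EC90 to ECmax level; peak minus minimum fluorescence divided by baseline after agonist addition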
HEK293 Ca flux: MrgX1 antagonist counter-screen hit in parental HEK293 cells; shares compounds with MrgX1 antag; Fluo-4 calcium fluorescence, FDSS; fluorescence ratio F(max-min)/F0 at 10 µM; 4,000 compounds, 2% hits; AID 624111;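 active means duplicate-averaged calcium fluorescence ratio at least three times the standard deviation of buffer wells, a nonspecific response in parental cells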
HEK293 Ca counter: activity in parental HEK293 cells without MrgX1. 4,000 compounds, 0.4% hits. AID 624114. fluorescence ratio F(max-min)/F0 at 10 µM. shares compounds with MrgX1 antag. parental HEK293 calcium flux, Fluo-4 fluorescence ratio; active compounds read high;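 active means calcium fluorescence ratio, averaged over duplicates, at least 3 SD of the buffer-well ratio, meaning a nonspecific response in receptor-free cells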;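 further: untransfected parental HEK293 lacking MrgX1 used as counterscreen for MrgX1 allosteric activators; fluorescence change taken during the second addition on a kinetic imager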
HEK293 Ca cntr2: counter-screen for MrgX1 activators: effect in parental HEK293 cells. shares compounds with MrgX1 antag. Fluo-4 calcium fluorescence (FDSS); active compounds read high. fluorescence ratio F(max-min)/F0 at 10 µM. 4,000 compounds, 8.7% hits;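 active means calcium fluorescence ratio at least three times the spread of buffer wells, meaning a non-specific response in parental cells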
Numbers stand for hits; i = inactive; nt = no result given; ! = not confirmed by another sample.

SMILES	Cl transport mod	RGS4 block	MrgX1 allo act	RGS4 pot	MrgX1 agonist	MrgX1 antag	MrgX1 antag conf	HEK293 Ca flux	HEK293 Ca counter	HEK293 Ca cntr2
CCOC(=O)/C(=C\c1ccccc1)C(=O)c1cc(C(C)=O)c(Nc2ccccc2)s1	i	i	i	i	i	i	nt	nt	nt	nt
Cn1c(SCc2ccc(C#N)cc2)nnc1-c1ccccc1	i	i	i	i	i	i	nt	nt	nt	nt
Cc1cc(NC(=O)COC(=O)C2CC(=O)N(c3cccc(C)c3C)C2)no1 (centres undefined)	nt	i	i	i	i	i	nt	nt	nt	nt
CN(C)S(=O)(=O)c1cccc(NC(=O)c2ccc(COc3ccccc3)cc2)c1	nt	i	i	-7.2	i	-4.8	57%	i	i	i
O=C(Nc1nc2ccccc2s1)c1ccc([N+](=O)[O-])o1	nt	i	i	i	i	i	nt	nt	nt	nt
CCCNC(=S)N1CCN(c2nc(C)nc3sc4c(c23)CCCC4)CC1	i	i	i	i	i	i	nt	nt	nt	nt
Cc1cc(C)c(C)c(C(=O)COC(=O)CNC(=O)CNC(=O)c2ccco2)c1C	nt	i	i	i	i	i	nt	nt	nt	nt
Cc1nc(NC(=O)CN2CCC(O)(c3ccc(F)cc3)CC2)sc1C	i	i	i	i	i	i	nt	nt	nt	nt
Cc1ncc(CO)c2c1Oc1nc(-c3ccccc3F)nc(SCC(=O)N(C)c3ccccc3)c1C2	nt	i	i	i	i	i	nt	nt	nt	nt
O=C(CCC1CCCN(C(=O)CCC(F)(F)F)C1)NCc1ccc(F)c(F)c1 (centres undefined)	i	i	i	i	i	-4.8	i	i	i	i
CC(=O)Nc1ccc(NC(=O)C(C)OC(=O)CN(C)S(=O)(=O)c2ccc(Cl)cc2)cc1 (centres undefined)	i	i	i	i	i	-6.1	i	i	i	i
O=C(Nc1ccc(Cl)c(Cl)c1)Nc1ccccc1NS(=O)(=O)c1cccs1	i	i	i	i	i	-7.3	74%	i	i	i
S=c1[nH]nc(-c2ccc3ccccc3n2)n1-c1ccccc1	i	i	i	i	i	i	nt	nt	nt	nt
CC(/C=C1\SC(=S)N(C(C(=O)O)c2ccccc2)C1=O)=C\c1ccccc1 (centres undefined)	i	i	i	-7.4	i	-14	i	i	i	i
O=C1O/C(=C/c2ccccc2)N=C1c1ccccc1	nt	i	i	i	i	-5	i	i	i	i
O=C(NCc1cccnc1)Nc1cccc([N+](=O)[O-])c1	nt	i	i	i	i	i	nt	nt	nt	nt
CCOC(=O)C1CCN(C(=O)CCc2ccccc2)CC1	i	i	i	i	i	-7.9	i	i	i	i
Cc1ccccc1N(C(=O)Cc1c[nH]c2ccccc12)C(C(=O)NC1CCCCC1)c1ccco1 (centres undefined)	i	i	i	i	i	-16	i	i	i	i
CN(C)Cc1ccc(F)cc1Sc1ccc(Cl)cc1Cl	i	i	i	i	i	i	nt	nt	nt	nt
COc1cccc(NC(=O)Nc2ccc3c(c2)N(C)C(=O)CS3)c1	i	i	i	i	i	-7.3	42%	i	i	i
CN1CCOCCOCCN(C)C1=O	i	i	i	i	i	-4.59	i	i	i	i
COc1cccc(/C=C(/C(=O)OCC(=O)NCC2CCCO2)c2ccccc2)c1 (centres undefined)	i	i	i	i	i	i	nt	nt	nt	nt
CSc1nc2ccc(NC(=O)c3ccc(Cl)s3)cc2s1	i	nt	i	nt	i	i	nt	nt	nt	nt
S=c1[nH]nc(CCSCc2ccccc2)n1-c1ccccc1	i	i	i	i	i	i	nt	nt	nt	nt
CCc1ccc(-c2cc(C(=O)NCc3ccccn3)c3ccccc3n2)cc1	i	i	i	i	i	-5.3	77%	i	i	i
SMILES	Cl transport mod	RGS4 block	MrgX1 allo act	RGS4 pot	MrgX1 agonist	MrgX1 antag	MrgX1 antag conf	HEK293 Ca flux	HEK293 Ca counter	HEK293 Ca cntr2
NC(=O)C1CCN(S(=O)(=O)c2cc3c4c(c2)CCN4C(=O)CC3)CC1	nt	i	i	i	i	i	nt	nt	nt	nt
CCOC(=O)c1c(NC(=O)c2c(Br)cnn2CC)sc(C)c1C	i	i	i	i	i	-7.1	i	i	i	i
O=C1c2ccccc2C(=O)N1CC(O)CN1CCOCC1 (centres undefined)	i	i	i	i	i	-5.2	i	i	i	i
COC(=O)c1cccc(S(=O)(=O)N2CCCC2)c1	i	i	i	i	i	-5.9	i	i	i	i
CN1C(=O)C(O)(CC(=O)c2ccccc2O)c2cc(Br)ccc21 (centres undefined)	i	i	i	i	i	i	nt	nt	nt	nt
O=C(NCCc1ccco1)C(=O)NCC1CCCN1S(=O)(=O)c1ccccc1 (centres undefined)	nt	i	i	-7.3	i	-5.1	i	i	i	i
CC1(C)CC(=O)C(C2C3=C(CC(C)(C)CC3=O)OC3=C2C(=O)CC(C)(C)C3)=C(O)C1	i	i	i	i	i	i	nt	nt	nt	nt
CC(C)(O)C#Cc1ccc(CN2CCN(CCc3ccccc3)C(CCO)C2)s1 (centres undefined)	i	i	i	i	i	i	nt	nt	nt	nt
CN1CCN(CC#CC(C)(O)C2CC3C=CC2C3)CC1 (centres undefined)	i	i	i	i	i	i	nt	nt	nt	nt
CN(Cc1ccco1)S(=O)(=O)c1cc(F)ccc1CN1C(=O)c2cccnc2C1=O	nt	i	i	i	i	-4.9	i	i	i	i
Clc1ccccc1-c1nnc(-c2ccccc2Cl)o1	i	i	i	i	i	i	nt	nt	nt	nt
CCN(C(=O)COC(=O)c1cc(-c2ccccc2)nc2ccc(Br)cc12)C1CCS(=O)(=O)C1 (centres undefined)	i	i	i	i	i	i	nt	nt	nt	nt
COc1ccc(-c2cn3c(C)c(C(=O)Nc4cccc(C)n4)sc3n2)cc1	i	i	i	i	i	-5.3	82%	i	i	i
Cn1cnnc1SCC(=O)NCc1cccc(C(F)(F)F)c1	i	i	i	i	i	-6.5	i	i	i	i
O=C(NC1CC1)C1CCN(S(=O)(=O)c2cc(Cl)ccc2Cl)CC1	i	i	i	i	i	-5.4	i	i	i	i
CCCCOC(=O)c1ccc(NC(C)=O)cc1	i	i	i	i	i	i	nt	nt	nt	nt
